Laboratory results as given in PubChem BioAssay AID602155 (Broad Institute, 2011).
Calls of active or inactive are those of the source.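 How the source made its calls: active means radiolabeled lipid uptake into receptor liposomes lowered versus untreated receptor liposomes, like the reference inhibitor; inactive means the rest.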

Each compound was assayed against Scavenger receptor class B member 1 (Mus musculus) (UniProt Q61009) (assay: HDL cholesteryl ester transfer into SR-BI proteoliposomes – biochemical, reconstituted liposomes, [3H]CE-HDL, scintillation, dry powder, orthogonal assay for SR-BI HDL uptake inhibitor project (AID 602155)). Details: [3H]CE-HDL selective uptake, at 1 µM, stronger effect = lower value.
Sequence of Scavenger receptor class B member 1 (Mus musculus) (Q61009 whole entry, looked up): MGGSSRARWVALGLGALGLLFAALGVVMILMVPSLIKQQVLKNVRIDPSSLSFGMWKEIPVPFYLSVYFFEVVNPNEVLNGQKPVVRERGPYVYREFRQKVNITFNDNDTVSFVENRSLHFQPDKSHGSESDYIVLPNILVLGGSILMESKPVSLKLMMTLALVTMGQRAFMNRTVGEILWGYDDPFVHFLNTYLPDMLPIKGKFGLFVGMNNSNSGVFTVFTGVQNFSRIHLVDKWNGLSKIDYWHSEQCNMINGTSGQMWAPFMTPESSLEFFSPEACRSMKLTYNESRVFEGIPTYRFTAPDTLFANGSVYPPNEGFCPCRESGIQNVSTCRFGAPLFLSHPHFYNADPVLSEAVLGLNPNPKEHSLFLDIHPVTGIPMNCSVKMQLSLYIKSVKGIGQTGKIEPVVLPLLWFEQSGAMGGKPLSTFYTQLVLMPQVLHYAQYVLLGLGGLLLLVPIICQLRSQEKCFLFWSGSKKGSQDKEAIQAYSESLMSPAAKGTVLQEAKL
How it was run: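 material = murine SR-BI proteoliposomes | times = 60 min compound pre-incubation, then 4 h HDL uptake at 37 °C | evaluation = percent of control selective lipid uptake | benchmarks = compound-free SR-BI liposomes in 0.5% DMSO (high), receptor-free liposomes (low)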

| lipid uptake | Compound |
| --- | --- |
| 128% (inactive) | O=C(Nc1ccccc1)c1ccccc1NS(=O)(=O)c1ccc(Cl)cc1 |
| 63.1% | CCC(=O)N1CCc2cc(-c3csc(NC(=O)c4ccco4)n3)ccc21 |
| 46.9% | COc1ccc(-c2nnn(CC(=O)N(C3CCCCC3)C(C)C(=O)NC3CCCC3)n2)cc1OC (centres undefined) |
| 52.9% | CCOC(=O)N1CCC(NC(=O)c2ccc3c(c2)N(Cc2ccc(F)cc2)CCS3)CC1 |
